# Entries after “also recorded” stand apart in the source; their conditions may differ. Read-outs that look alike come from different tables or passages of the source.
# What was measured:
# SARS-CoV-2 [1] = details: cited from earlier work; for EC50, inhibit SARS-CoV-2 replications in vitro: entry inhibitors
# SARS-CoV-2 [2] = details: hamster; cited from earlier work
# influenza [3] = assay: Predicted anti-influenza EC50 by pEC50 = pIC50 + Log Fic; details: A549, read-out: Predicted EC50 (anti-influenza)
# ACE2 = ACE2 expression in Vero E6 cells; assay type: cell-based; details: 48 h, RNA-seq, western blot
# influenza [4] = details: read-out: Observed EC50, influenza replication; A549 cells; cited from earlier work
# [5] = IV injection of RDV, mice
# [6] = IV injection of RDV, rhesus macaques
# [7] = tested on: multidrug resistance-associated protein 4 (MRP4); details: ref 28 (RDV), FDA Office of Clinical Pharmacology Review (GS-441524); cited from earlier work
# [8] = IV injection of RDV, nonhuman primates; cited from earlier work
# SARS-CoV-2 [9] = details: cited from earlier work
# RdRp of SARS-CoV-2 = details: read-out: IC50, inhibition of RdRp of SARS-CoV-2; active form of RDV; cited from earlier work
# SARS-CoV-2 [10] = details: rhesus macaque, cited from earlier work
# SARS-CoV-2 M^pro = SARS-CoV-2 M^pro (Severe acute respiratory syndrome coronavirus 2, UniProt P0DTD1); details: cited from earlier work
# Calu-3 cells = assay: Cytotoxicity; assay type: cell-based
# Summary of the method: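 Calu-3 cells were grown in medium supplemented with 1% non-essential amino acids and 1% sodium pyruvate at 37 °C, 5% CO2. Cells were seeded and cultured for 24 h, then exposed to test compound for 48 h. CCK8 solution was added at 10% and incubated 15 min to read viability.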
smiles,measurement,setting,value
"CCN(CC)CCCC(C)Nc1ccnc2cc(Cl)ccc12 (centres unmarked) [CQ, Chloroquine]","EC50, inhibit SARS-CoV-2 replications in vitro",SARS-CoV-2 [1],low micromolar
same,Drug accumulation with verapamil (P-gp inhibitor),Vero E6 cells,facilitated accumulation
"NC(=O)c1nc(F)c[nH]c1=O [FAV, Favipiravir]",Fic,A549 cells,0.03145
same,Infectious titers in the lung,SARS-CoV-2 [2],reduction of infectious titers in the lung
same,EC50,"SARS-CoV-2 [1]; read-out: Observed EC50, SARS-CoV-2 replication, Vero E6",65 to 400 µM
same,EC50,influenza [3],3.2 µM
same,Fic,"Vero E6 cells; Vero E6, Fic = fu,cell x Kp",0.03371
same,Drug accumulation with verapamil (P-gp inhibitor),Vero E6 cells; Vero E6 cells,increased FAV accumulation
same,ACE2 expression,ACE2,reduced angiotensin-converting enzyme 2 (ACE2) expression
same,EC50,influenza [4],3 µM
N#C[C@@]1(c2ccc3c(N)ncnn23)O[C@H](CO)[C@@H](O)[C@H]1O [GS-441524],Lung concentration of GS-441524 relative to its predicted EC50,[5],10 fold
same,Lung concentration of GS-441524 relative to its predicted EC50,[6],10 fold
same,Substrate of MRP4,[7],not a substrate
same,Bloodstream concentration of GS-441524 relative to RDV,[8],1000 fold
same,SARS-CoV-2 replication in vivo,"SARS-CoV-2 [9]; oral administration of GS-441524, mouse model",inhibit SARS-CoV-2 replication in vivo
N#C[C@@]1(c2ccc3c(N)ncnn23)O[C@H](COP(=O)(O)OP(=O)(O)OP(=O)(O)O)[C@@H](O)[C@H]1O [GS-443902],IC50,RdRp of SARS-CoV-2,0.032 µM
"CCN(CCO)CCCC(C)Nc1ccnc2cc(Cl)ccc12 (centres unmarked) [HCQ, hydroxychloroquine]",Infectious titers in lungs,SARS-CoV-2 [2],failed to reduce infectious titers
same,Infectious titers in lungs,SARS-CoV-2 [10],failed to reduce infectious titers
same,"EC50, inhibit SARS-CoV-2 replications in vitro",SARS-CoV-2 [1],low micromolar
same,Drug accumulation with verapamil (P-gp inhibitor),Vero E6 cells; Vero E6 cells,facilitated accumulation
same,Inhibition of M^pro activities at 200 μM,SARS-CoV-2 M^pro,slightly inhibited
"CCC(CC)COC(=O)[C@H](C)N[P@](=O)(OC[C@H]1O[C@@](C#N)(c2ccc3c(N)ncnn23)[C@H](O)[C@@H]1O)Oc1ccccc1 [RDV, Remdesivir]",Substrate of MRP4,[7],substrate
same,Antiviral activity in vivo,SARS-CoV-2 [10]; RDV,strong antiviral activities
same,Drug accumulation with ceefourin (MRP4 inhibitor),Vero E6 cells; Vero E6 cells,significantly increased RDV accumulation
same,Drug accumulation with verapamil (P-gp inhibitor),Vero E6 cells; Vero E6 cells,significantly increased RDV accumulation
same,Drug accumulation with ceefourin (MRP4 inhibitor),A549-ACE2 cells,Neither verapamil nor ceefourin changed RDV accumulation
same,Drug accumulation with verapamil (P-gp inhibitor),A549-ACE2 cells,Neither verapamil nor ceefourin changed RDV accumulation
same,Virus titer in the lung / antiviral activity in vivo,"SARS-CoV-2 [9]; RDV, mouse",successfully reduce virus titer in the lung; also recorded: strong antiviral activities
COc1ccc(CCN(C)CCCC(C#N)(c2ccc(OC)c(OC)c2)C(C)C)cc1OC (centres unmarked) [verapamil],Cytotoxicity,Calu-3 cells,strong cytotoxicity
